From PubChem
MC4R ag barr: activates human MC4R beta-arrestin recruitment | U2OS MC4R beta-arrestin complementation, luminescence; percent of melanotan II response, DMSO zero | activation, % at 8.9 µM | 0.98% of 360,000 active;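 active = activation above a per-plate cutoff, the mean activation of sample wells on that plate plus 3 SD, cut at about 8% in these data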
Target sequence (P32245 whole entry, looked up): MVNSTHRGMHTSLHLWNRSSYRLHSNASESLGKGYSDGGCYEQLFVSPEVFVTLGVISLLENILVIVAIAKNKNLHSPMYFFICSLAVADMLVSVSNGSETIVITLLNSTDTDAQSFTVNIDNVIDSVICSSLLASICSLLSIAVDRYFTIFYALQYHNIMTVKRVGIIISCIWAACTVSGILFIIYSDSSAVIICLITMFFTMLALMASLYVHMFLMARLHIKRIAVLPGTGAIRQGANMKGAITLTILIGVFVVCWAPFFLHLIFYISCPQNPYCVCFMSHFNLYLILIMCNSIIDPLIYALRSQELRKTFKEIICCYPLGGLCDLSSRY
Calb FLC: C. albicans growth modulation with fluconazole | C. albicans CaCi-2 + fluconazole, Alamar Blue growth, 48 h | growth inhibition, % (concentration not given with the values) | 0.57% of 300,000 active | AID 1979;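 active = growth inhibition above about 58% in most replicates, limit read from the data, passing the limit was not always enough; inconclusive = exactly half the replicates above a set limit; inactive = most replicates below a set limit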;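 also: all wells also contain fluconazole at 8 µg/ml as a sub-toxic cotreatment; 0% = median of DMSO wells and 100% = median of geldanamycin control wells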
Efflux pump mplx: inhibitors of Candida antifungal efflux pumps expressed in yeast. S. cerevisiae Candida pump triplex, Nile Red efflux. inhibition, % at 10 µM. 0.44% of 330,000 active. AID 485275;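 active = plate passing quality check with inhibition over a set limit, or well fluorescence over plate mean plus 4 SD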;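 also: Nile Red retained in pooled yeast measured as flow cytometry median fluorescence; 0% = buffer negative control and 100% = Enniatin B positive control; higher means more Nile Red kept so more efflux inhibition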
TAG inh: triacylglycerol accumulation inhibition | H9c2 cells, Nile Red lipid (TAG) fluorescence; cells loaded with 200 µM oleic acid | inhibition, % at 12.5 µM | 0.66% of 230,000 active | AID 651582;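 active = pattern-corrected inhibition of lipid staining of at least 50% with the nuclear-stain viability signal not falling by more than 50%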;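 also: 0% = DMSO wells and 100% = triacsin C control wells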
MC4R antagonist: antagonists of human melanocortin 4 receptor (MC4R); P32245; MC4R-expressing cells, MTII-stimulated cAMP, LANCE TR-FRET; inhibition, % at 6.5 µM; 0.48% of 360,000 active;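 active = inhibition above its plate's cutoff, the mean of tested wells on that plate plus 3 SD, cut at about 29% in these data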;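 also: 0% = Melanotan II alone and 100% = Melanotan II plus saturating MCL0020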
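Material: human MC4R-expressing U2OS cells. Probe or stimulus: Melanotan II challenge. Dosing: 6.5 µM single dose. Times: 30-min compound, 1-h challenge, 1-h detection, room temperature. Technique: TR-FRET with Eu-cAMP and labeled anti-cAMP, 671 nm. Replication: singlicate.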
GalR3 antag: human GalR3 antagonism; O60755; HEK293 GalR3-CNG cAMP membrane potential fluorescence; galR3 body fused to GalR1 C-terminus; inhibition, % at 3 µM; 0.44% of 360,000 active;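 active = inhibition above the screen-wide average plus 3 SD, cut at about 13% in these data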;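 also: forskolin and galanin both at EC90 stimulate the cells; cAMP rise reported by CNG channel membrane potential dye signal; 0% = forskolin plus galanin with DMSO and 100% = forskolin alone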
Target sequence (O60755 1-299 limits assumed): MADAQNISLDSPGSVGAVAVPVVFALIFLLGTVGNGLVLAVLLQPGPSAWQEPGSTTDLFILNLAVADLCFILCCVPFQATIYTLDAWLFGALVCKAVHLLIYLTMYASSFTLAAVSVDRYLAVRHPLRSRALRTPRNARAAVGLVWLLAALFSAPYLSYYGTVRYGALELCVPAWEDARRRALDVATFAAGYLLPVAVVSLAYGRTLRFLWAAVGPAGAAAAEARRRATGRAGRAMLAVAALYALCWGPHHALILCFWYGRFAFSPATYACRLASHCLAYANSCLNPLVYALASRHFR
U2OS cAMP counter: U2OS forskolin cAMP inhibition counter-screen. shares compounds with MC4R antagonist. parental U2OS, LANCE TR-FRET. inhibition, % at 6.5 µM. 26% of 1,600 active;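 active = mean inhibition over triplicates above the low-control well mean plus 3 SD, set per campaign, cut at about 13% in these data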;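 also: signal is single emission at 671 nm which falls as cellular cAMP rises; 0% = forskolin-stimulated wells and 100% = buffer without forskolin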
MC4R antag conf: human MC4R cAMP antagonism confirmation; 27% of 1,600 active; MC4R-expressing cells, MTII-stimulated cAMP, TR-FRET; inhibition, % at 6.5 µM; shares compounds with MC4R antagonist; AID 602195; in the data active = inhibition above about 29%;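 also: 0% = agonist stimulated wells alone and 100% = agonist stimulated wells plus saturating reference antagonist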
Starred values were filed as active, the others as inactive; u = inconclusive; x = no result given. Hits are enriched below; roughly 2.9% of the tested compounds scored in any of these assays.

SMILES	MC4R ag barr	Calb FLC	Efflux pump mplx	TAG inh	MC4R antagonist	GalR3 antag	U2OS cAMP counter	MC4R antag conf
C/C(=N/NC(=O)CN(c1ccccc1)S(=O)(=O)c1ccccc1)c1ccccc1O	0	2	1	14	30*	-1	0	14
Cc1ccccc1CNC(=O)c1ccc(Cl)c([N+](=O)[O-])c1	-2	12	0	x	31*	-2	20*	42*
O=C(O)/C(=C\c1ccc(-c2ccccc2[N+](=O)[O-])o1)c1ccccc1	-2	21	0	-2	3	-6	x	x
CCOCCOC(=O)COc1ccc2c(=O)c(Oc3ccc(OC)cc3)coc2c1	-1	-4	0	x	29*	-11	24*	28
COc1ccc(C(C(=O)NC2CCCCC2)N(C(=O)CCCC(=O)Nc2ccccn2)c2ccc3c(c2)OCCO3)cc1 (stereo not given)	1	3	0	x	33*	0	-1	-14
O=C(Nc1ccc(Cl)cc1Cl)c1ccc(-c2ccccc2)cc1	2	7	0	x	7	-3	x	x
OCCN1CCN(c2cc(-c3ccccc3)c3ccccc3n2)CC1	0	-1	0	8	41*	-5	-3	-8
O=C(Oc1cccc(C(=S)N2CCOCC2)c1)c1ccc([N+](=O)[O-])cc1[N+](=O)[O-]	-1	11	0	x	37*	-2	6	29*
CC1(C)OC(=O)C(=Cc2ccc(-c3ccc(S(N)(=O)=O)cc3)o2)C(=O)O1	-1	0	0	-10	39*	-4	11	19
Cc1cc(N)n(-c2cc(C)c3ccccc3n2)n1	-1	6	0	-8	8	-2	x	x
CC(C)C[C@H](NC(=O)c1ccccc1)C(=O)N1CCC[C@H]1C(=O)NCc1ccccc1	x	x	x	x	x	-6	x	x
O=C(NCCN1CCC(n2c(=O)[nH]c3ccccc32)CC1)c1ccc(F)c(F)c1	x	x	x	x	x	-7	x	x
Cc1cc(C)n(-c2nnc(Cl)c3ccccc23)n1	-5	u	0	-8	37*	-4	30*	46*
CCOC(=O)C1(C)CCCN1C(=O)c1cccs1 (stereo not given)	5	x	x	12	1	-3	x	x
COc1ccc(N(C(=O)c2ccco2)C(C(=O)NC2CCCC2)c2cccs2)c(OC)c1 (stereo not given)	0	-3	0	x	27	-12	x	x
COc1ccc(Cl)cc1NC(=S)Nc1ccccc1C	0	-1	0	-2	29*	-2	-2	-2
COc1ccc(-n2c(CN3CCN(c4ccccn4)CC3)nc3ccc([N+](=O)[O-])cc3c2=O)c(OC)c1	-1	3	0	-2	38*	-6	1	7
COc1ccccc1CNC(=O)c1cc(-c2cc(F)ccc2OC(C)C)n[nH]1	0	x	x	-8	0	-1	x	x
N#Cc1ccccc1S(=O)(=O)N1CCN(Cc2cc3c(cc2Br)OCCO3)CC1	0	x	x	-20	4	1	x	x
CCOC(=O)N[C@H](C(=O)N1CCC[C@H]1C(=O)NC1CCCC1)c1ccccc1	x	x	x	x	x	-8	x	x
CC1CCCCC1NC(=O)/C(C#N)=C/c1ccccc1F (stereo not given)	-2	-2	0	x	35*	-5	5	14
CCc1nc2ccc(C(=O)NCCNC(C)=O)cn2c1N(C)Cc1ccc(OC)cc1	0	x	x	17	-6	2	x	x
Cc1cccc(C)c1NC(=O)C(c1ccnc2ccccc12)n1c(=O)c(-c2ccco2)nc2ccccc21 (stereo not given)	x	x	x	x	x	-7	x	x
O=C(Nc1nccs1)c1cc2cc(Cl)ccc2oc1=O	2	2	0	0	33*	-3	0	1
CN(C)CC(=O)N[C@@H]1CC[C@@H](CCNS(=O)(=O)c2ccccc2)O[C@@H]1CO	x	x	x	x	x	-4	x	x
SMILES	MC4R ag barr	Calb FLC	Efflux pump mplx	TAG inh	MC4R antagonist	GalR3 antag	U2OS cAMP counter	MC4R antag conf
Cc1ccc(CN2C(=O)c3ccccc3C2c2nnnn2-c2c(C)cccc2C)cc1 (stereo not given)	x	x	x	x	x	-3	x	x
O=C(c1c(F)cccc1F)N1CCC(n2nnc3cc(C(F)(F)F)ccc32)CC1	0	-5	0	-18	31*	-5	-1	-2
CCOC(=O)CN1CCCc2nc(C)c(C)cc21	x	x	x	x	x	-2	x	x
COCCCN(C(=O)C1=COCCO1)c1c(N)n(Cc2ccccc2)c(=O)[nH]c1=O	0	x	x	-7	-1	-3	x	x
O=C(/C=C/c1ccco1)OCc1nnc(-c2ccc(Cl)cc2)o1	-2	1	0	-2	32*	-8	1	-8
Cc1ccc(C(=O)NN2C(=O)CSC2=S)cc1	1	-9	0	x	15	-1	x	x
Cc1ccc2nc(CN(C)C(=O)[C@H]3O[C@@H](n4cnc(C(N)=O)n4)[C@H](O)[C@@H]3O)[nH]c2c1	x	x	x	x	x	-5	x	x
COc1ccc(NC(=O)CCC(=O)NCCO)cc1	0	-4	1	5	37*	-4	1	-7
C[C@H](CO)N1C[C@H](C)[C@H](CN(C)Cc2cccc(F)c2)Oc2ncc(C3=CCCC3)cc2C1=O	x	x	x	x	x	-4	x	x
CC(=O)n1cc(N(C(=O)CCl)c2ccc(C)cc2)c2ccccc21	17*	32	0	65*	46*	-5	-21	45*
COC(=O)[C@]12C[C@H](CC(=O)NCc3ccccc3)C(=O)N(Cc3ccc4c(c3)OCO4)C1=C[C@H](COCc1ccccc1)O[C@@H]2C	x	x	x	x	x	-6	x	x
O=C(Nc1ccccc1Cl)c1cc(C2CCCN(C(=O)c3ccccc3)C2)on1 (stereo not given)	0	x	x	1	18	-6	x	x
COCC1CCN(C(=O)c2cc(COc3cccc4cnccc34)on2)CC1	-3	-4	0	x	0	-8	x	x
CC1=NOC(=O)/C1=C/c1ccc(-c2ccc(Cl)cc2)o1	-3	x	0	x	63*	x	11	31*
CC(C)CN(C(=O)COC(=O)c1cnc(Cl)c(Cl)c1)c1c(N)n(Cc2ccccc2)c(=O)[nH]c1=O	-3	-2	0	-8	47*	-6	12	51*
COc1ccc(-c2cccc(C(=O)Nc3ccc(OC)c(OC)c3)c2)cc1	1	0	0	9	-5	-3	x	x
O=c1c2c3c(sc2[nH]c(=S)n1Cc1ccco1)CCC3	-3	-6	0	14	10	-6	x	x
CCCC(=O)N1CCCC1(C)C(=O)NCCc1ccccn1 (stereo not given)	2	x	x	4	2	-4	x	x
